As a reminder, the MIC is the smallest concentration in the dilution series that meets the test's criterion for growth inhibition. Broadly, the Ki is the equilibrium dissociation constant of an inhibitor or competing ligand from its target. A lower Ki goes with tighter binding. The kcat/Km is the turnover number divided by the Michaelis constant. The Km is the concentration of substrate that gives half-maximal velocity. The kcat is the number of substrate molecules converted per active site and unit of time at saturation.

Converted amounts (≈) assume the structure as drawn. Where only a bound is given, the exact number is not on record here.

Here are results for 9 molecules from ChEMBL document CHEMBL1150790, “Biochemical characterization of PER-2 and genetic environment of blaPER-2” (Antimicrob Agents Chemother, 2007).

The subject of data set [1] is Escherichia coli. In words: Antimicrobial activity against Escherichia coli CAG12177 by agar dilution method. The format is functional. In a few lines:
(§1)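 MICs were determined by agar dilution following CLSI guidelines, with inoculum applied by a Steers multipoint inoculator.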

Data set [2] relates to Escherichia coli. In words: Antimicrobial activity against Escherichia coli 33587-TC9 by agar dilution method. It is filed as functional. In a few lines:
as §1
For orientation: Agar dilution tests growth on a series of plates holding different concentrations.

In data set [3] the test system is Citrobacter freundii. In words: Antimicrobial activity against Citrobacter freundii 33587 isolate by agar dilution method. It is filed as functional. The procedure, abridged:
as §1

The target of data set [4] is T1, PER-2 beta-lactamase (Citrobacter freundii) (UniProt A2RP81).
T1 sequence (whole entry): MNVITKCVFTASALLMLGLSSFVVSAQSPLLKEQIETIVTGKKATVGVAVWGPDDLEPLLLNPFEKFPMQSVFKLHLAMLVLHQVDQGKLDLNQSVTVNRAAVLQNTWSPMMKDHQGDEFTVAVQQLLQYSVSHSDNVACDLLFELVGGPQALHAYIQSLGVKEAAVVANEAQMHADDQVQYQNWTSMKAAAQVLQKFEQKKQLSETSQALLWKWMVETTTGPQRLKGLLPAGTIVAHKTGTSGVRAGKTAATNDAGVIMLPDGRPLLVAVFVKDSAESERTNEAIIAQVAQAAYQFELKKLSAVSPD
In words: Ratio of Kcat to Km of Citrobacter freundii PER2 beta lactamase relative to cephalothin. In a few lines:
(§2)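 Purified recombinant PER-2 (E. coli BL21(DE3) expression, Q-Sepharose purification) was assayed spectrophotometrically at 30°C in 500 μl. kcat and Km came from initial steady-state rates.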

Data set [5] has as its target T2, PER-2 beta-lactamase (Citrobacter freundii, UniProt A2RP81).
T2 sequence (A2RP81 whole entry): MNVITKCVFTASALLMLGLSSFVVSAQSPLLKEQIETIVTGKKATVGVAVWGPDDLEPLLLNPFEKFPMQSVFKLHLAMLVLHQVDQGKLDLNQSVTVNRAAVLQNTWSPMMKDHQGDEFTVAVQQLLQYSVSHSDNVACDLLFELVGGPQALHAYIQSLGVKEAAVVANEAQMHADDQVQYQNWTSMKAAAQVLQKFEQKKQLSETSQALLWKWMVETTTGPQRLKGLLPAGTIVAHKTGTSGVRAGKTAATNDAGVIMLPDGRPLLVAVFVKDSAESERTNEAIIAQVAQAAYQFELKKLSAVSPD
In words: Inhibition of Citrobacter freundii PER2 beta lactamase. The procedure, abridged: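 Purified recombinant PER-2 was incubated with the drug plus 100 μM nitrocefin as reporter substrate in 500 μl at 30°C. Residual enzyme activity was read spectrophotometrically. Apparent Km values were derived as competitive inhibitor constants (Ki).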

Substrate in data set [6]: CC1(C)S[C@@H]2[C@H](NC(=O)[C@H](N)c3ccccc3)C(=O)N2[C@H]1C(=O)O
In words: (§3) Ratio of Kcat to Km of Citrobacter freundii PER2 beta lactamase. The procedure, abridged:
as §2

Substrate in data set [7]: CO/N=C(\C(=O)N[C@@H]1C(=O)N2C(C(=O)O)=C(COC(C)=O)CS[C@H]12)c1csc(N)n1
Described as §3. In a few lines:
as §2

Substrate in data set [8]: CC(C)(O/N=C(\C(=O)N[C@@H]1C(=O)N2C(C(=O)[O-])=C(C[n+]3ccccc3)CS[C@H]12)c1csc(N)n1)C(=O)O
Described as §3. In a few lines: as §2

Substrate in data set [9]: C[C@H]1[C@H](NC(=O)/C(=N\OC(C)(C)C(=O)O)c2csc(N)n2)C(=O)N1S(=O)(=O)O
Described as §3. In a few lines:
as §2

Substrate in data set [10]: CCN1CCN(C(=O)N[C@@H](C(=O)N[C@@H]2C(=O)N3[C@@H]2SC(C)(C)[C@@H]3C(=O)O)c2ccccc2)C(=O)C1=O
The data set is described as §3. In a few lines: as §2

Substrate in data set [11]: CO/N=C(\C(=O)N[C@@H]1C(=O)N2C(C(=O)[O-])=C(C[N+]3(C)CCCC3)CS[C@H]12)c1csc(N)n1
Described as §3. In a few lines: as §2

Substrate in data set [12]: CCN1CCN(C(=O)N[C@@H](C(=O)N[C@@H]2C(=O)N3C(C(=O)O)=C(CSc4nnnn4C)CS[C@H]23)c2ccc(O)cc2)C(=O)C1=O
Described as §3. In a few lines:
as §2

Substrate in data set [13]: CC(=O)OCC1=C(C(=O)O)N2C(=O)[C@@H](NC(=O)Cc3cccs3)[C@H]2SC1
The description is as §3. In a few lines:
as §2

Substrate in data set [14]: CO/N=C(\C(=O)N[C@@H]1C(=O)N2C(C(=O)O)=C(COC(N)=O)CS[C@H]12)c1ccco1
The description is as §3. The procedure, abridged:
as §2

Substrate in data set [15]: CC1(C)S[C@@H]2[C@H](NC(=O)Cc3ccccc3)C(=O)N2[C@H]1C(=O)O
The data set is described as §3. The procedure, abridged:
as §2

Substrate in data set [16]: O=C(Cc1cccs1)N[C@@H]1C(=O)N2C(C(=O)O)=C(/C=C/c3ccc([N+](=O)[O-])cc3[N+](=O)[O-])CS[C@H]12
The description is as §3. The procedure, abridged: as §2

Substrate in data set [17]: CC1(C)S[C@@H]2[C@H](NC(=O)[C@H](N)c3ccccc3)C(=O)N2[C@H]1C(=O)O
In words: (§4) Activity of Citrobacter freundii PER2 beta lactamase.

Substrate in data set [18]: CO/N=C(\C(=O)N[C@@H]1C(=O)N2C(C(=O)O)=C(COC(C)=O)CS[C@H]12)c1csc(N)n1
The description is as §4.

Substrate in data set [19]: CC(C)(O/N=C(\C(=O)N[C@@H]1C(=O)N2C(C(=O)[O-])=C(C[n+]3ccccc3)CS[C@H]12)c1csc(N)n1)C(=O)O
The description is as §4.

Substrate in data set [20]: C[C@@H](O)[C@H]1C(=O)N2C(C(=O)O)=C(SCCNC=N)C[C@H]12
The data set is described as §4.

Substrate in data set [21]: CO[C@@]1(NC(=O)Cc2cccs2)C(=O)N2C(C(=O)O)=C(COC(N)=O)CS[C@@H]21
The data set is described as §4.

Substrate in data set [22]: C[C@H]1[C@H](NC(=O)/C(=N\OC(C)(C)C(=O)O)c2csc(N)n2)C(=O)N1S(=O)(=O)O
Described as §4.

Substrate in data set [23]: CCN1CCN(C(=O)N[C@@H](C(=O)N[C@@H]2C(=O)N3[C@@H]2SC(C)(C)[C@@H]3C(=O)O)c2ccccc2)C(=O)C1=O
Described as §4.

Substrate in data set [24]: CO/N=C(\C(=O)N[C@@H]1C(=O)N2C(C(=O)[O-])=C(C[N+]3(C)CCCC3)CS[C@H]12)c1csc(N)n1
The description is as §4.

Substrate in data set [25]: CCN1CCN(C(=O)N[C@@H](C(=O)N[C@@H]2C(=O)N3C(C(=O)O)=C(CSc4nnnn4C)CS[C@H]23)c2ccc(O)cc2)C(=O)C1=O
The description is as §4.

Substrate in data set [26]: CC(=O)OCC1=C(C(=O)O)N2C(=O)[C@@H](NC(=O)Cc3cccs3)[C@H]2SC1
The data set is described as §4.

Substrate in data set [27]: CO/N=C(\C(=O)N[C@@H]1C(=O)N2C(C(=O)O)=C(COC(N)=O)CS[C@H]12)c1ccco1
The description is as §4.

Substrate in data set [28]: CC1(C)S[C@@H]2[C@H](NC(=O)Cc3ccccc3)C(=O)N2[C@H]1C(=O)O
The description is as §4.

Substrate in data set [29]: O=C(Cc1cccs1)N[C@@H]1C(=O)N2C(C(=O)O)=C(/C=C/c3ccc([N+](=O)[O-])cc3[N+](=O)[O-])CS[C@H]12
Described as §4.

Turning to `CCn1cc(C(=O)O)c(=O)c2ccc(C)nc21` [NALIDIXIC ACID], the MIC in data set [1] was more than 128 µg/mL; in data set [2], more than 128 µg/mL; in data set [3], 2 µg/mL (≈ 8.61 µM).
In the case of `CN(C)[C@@H]1C(O)=C(C(N)=O)C(=O)[C@@]2(O)C(O)=C3C(=O)c4c(O)cccc4[C@@](C)(O)[C@H]3C[C@@H]12` [TETRACYCLINE], the MIC came to 32 µg/mL (≈ 72 µM) in data set [1], 32 µg/mL (≈ 72 µM) in data set [2] and 0.5 µg/mL (≈ 1.13 µM) in data set [3].
`CO/N=C(\C(=O)N[C@@H]1C(=O)N2C(C(=O)O)=C(COC(N)=O)CS[C@H]12)c1ccco1`: in data set [4], the Activity was determined as 45%.
In the case of `CO/N=C(\C(=O)N[C@@H]1C(=O)N2C(C(=O)[O-])=C(C[N+]3(C)CCCC3)CS[C@H]12)c1csc(N)n1`, the figures for the minimum inhibitory concentration (MIC) in data set [1], in data set [2] and in data set [3] were not above 0.063 µg/mL, 8 µg/mL (≈ 16.6 µM) and 16 µg/mL (≈ 33.3 µM), respectively. Further, in [4], the Activity was 3%.
Molecule `C[C@H]1[C@H](NC(=O)/C(=N\OC(C)(C)C(=O)O)c2csc(N)n2)C(=O)N1S(=O)(=O)O` [AZTREONAM] yielded a Ki in data set [5] of 2000 nM. Also, the values for the MIC in data set [1], in [2] and in [3] were not above 0.016 µg/mL, 256 µg/mL (≈ 588 µM) and 256 µg/mL (≈ 588 µM), respectively. Besides, in data set [4], the Activity came out at 18%.
With `CO[C@@]1(NC(=O)Cc2cccs2)C(=O)N2C(C(=O)O)=C(COC(N)=O)CS[C@@H]21` [CEFOXITIN], the Ki in [5] was found to be 140 nM. Further, the MIC in [1] is not above 0.063 µg/mL; in data set [2], 0.125 µg/mL (≈ 0.292 µM); in [3], 1 µg/mL (≈ 2.34 µM). Further, the Activity in [4] came out at 18%.
With `CCN1CCN(C(=O)N[C@@H](C(=O)N[C@@H]2C(=O)N3C(C(=O)O)=C(CSc4nnnn4C)CS[C@H]23)c2ccc(O)cc2)C(=O)C1=O`, the Activity in data set [4] came to 15%.
For `O=C(N[C@H](CO)[C@H](O)c1ccc([N+](=O)[O-])cc1)C(Cl)Cl` [CHLORAMPHENICOL], the MIC in data set [1] is 2 µg/mL (≈ 6.19 µM); in data set [2] it was more than 32 µg/mL; in [3] it was more than 32 µg/mL.

B1: PER-2 beta-lactamase (Citrobacter freundii), A2RP81 (protein)
chain: MNVITKCVFTASALLMLGLSSFVVSAQSPLLKEQIETIVTGKKATVGVAVWGPDDLEPLLLNPFEKFPMQSVFKLHLAMLVLHQVDQGKLDLNQSVTVNRAAVLQNTWSPMMKDHQGDEFTVAVQQLLQYSVSHSDNVACDLLFELVGGPQALHAYIQSLGVKEAAVVANEAQMHADDQVQYQNWTSMKAAAQVLQKFEQKKQLSETSQALLWKWMVETTTGPQRLKGLLPAGTIVAHKTGTSGVRAGKTAATNDAGVIMLPDGRPLLVAVFVKDSAESERTNEAIIAQVAQAAYQFELKKLSAVSPD
Take B1: the kcat/Km was found to be 0.35 µM⁻¹ s⁻¹ in [6]; 0.76 µM⁻¹ s⁻¹ in data set [7]; 0.43 µM⁻¹ s⁻¹ in [8]; 0.12 µM⁻¹ s⁻¹ in data set [9]; 0.2 µM⁻¹ s⁻¹ in data set [10]; 0.02 µM⁻¹ s⁻¹ in [11]. The kcat/Km in data set [12] turned out to be 0.1 µM⁻¹ s⁻¹; in data set [13], 0.67 µM⁻¹ s⁻¹; in data set [14], 0.3 µM⁻¹ s⁻¹; in data set [15], 0.12 µM⁻¹ s⁻¹; in data set [16], 1.5 µM⁻¹ s⁻¹. In addition, the Km was 38 µM in data set [17]; 46 µM in [18]; 320 µM in [19]; 16 µM in [24]; 5 µM in data set [25]; 9 µM in data set [26]. Also, the Km in data set [27] turned out to be 21 µM; in data set [28], 16 µM; in data set [29] it was 32 µM. Moreover, the kcat in [17] is 12 s⁻¹; in data set [18], 34 s⁻¹; in data set [19] it was 140 s⁻¹; in data set [20], less than 0.001 s⁻¹; in [21], less than 0.001 s⁻¹; in data set [22], 0.23 s⁻¹. In addition, the kcat turned out to be 0.04 s⁻¹ in data set [23]; 0.39 s⁻¹ in data set [24]; 0.5 s⁻¹ in data set [25]; 6 s⁻¹ in [26]; 6 s⁻¹ in data set [27]; 2 s⁻¹ in data set [28]. Besides, the kcat in [29] amounted to 48 s⁻¹.
